Values after ≈ are worked out from the molar mass of the structure shown.
How the values were obtained:
Enterococcus faecium [1] = experiment: In vitro minimum inhibitory concentration against Enterococcus fecium upon incubation at 37 degree C for 16 to 24 hr by dissolving in DMSO (1%); assay type: functional
Method in brief: (§1)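 Broth microdilution (modified NCCLS M7-A4). Enterococci grown to log phase in brain-heart infusion broth, seeded at (3-7) × 10⁵ CFU/mL. Compounds 2-fold diluted from DMSO stocks, 20 to 1.25 µg/mL, final 1% DMSO, in duplicate. Incubated 37 °C, 16-24 h, with shaking. OD600 read.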

Staphylococcus aureus [2] = experiment: In vitro minimum inhibitory concentration against Staphylococcus aureus (Smith) upon incubation at 37 degree C for 16 to 24 hr by dissolving in DMSO (1%); assay type: functional
Staphylococcus aureus [3] = experiment: Serum effect on MIC against Staphylococcus aureus (Smith) as ratio of MIC value in presence and absence of 50% fetal calf serum; assay type: functional
Method in brief: (§2)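 Broth microdilution MIC was repeated with 50% fetal calf serum added to the growth medium (LB for S. aureus, brain-heart infusion broth for E. faecalis). The inoculum was (3-7) × 10^5 CFU/mL in 1% DMSO, incubated at 37 °C for 16-24 h, and read by OD600. The serum effect is the MIC with serum relative to the MIC without serum.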

Staphylococcus aureus [4] = experiment: In vitro minimum inhibitory concentration against Methicillin-resistant Staphylococcus aureus upon incubation at 37 degree C for 16 to 24 hr by dissolving in DMSO (1%); assay type: functional
Method in brief: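 Broth microdilution (modified NCCLS M7-A4). Staphylococci grown to log phase in Luria broth, seeded at (3-7) × 10⁵ CFU/mL. Compounds 2-fold diluted from DMSO stocks, 20 to 1.25 µg/mL, final 1% DMSO, in duplicate. Incubated 37 °C, 16-24 h, with shaking. OD600 read.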

Enterococcus faecium [5] = experiment: In vitro minimum inhibitory concentration against Vancomycin resistant Enterococci faecium upon incubation at 37 degree C for 16 to 24 hr by dissolving in DMSO (1%); assay type: functional; method in brief: as §1
Enterococcus faecalis [6] = experiment: Serum effect on MIC of compound was measured against Enterococcus faecalis as ratio of MIC value in presence and absence of 50% fetal calf serum; assay type: functional; method in brief: as §2
Enterococcus faecalis [7] = experiment: In vitro minimum inhibitory concentration against Enterococcus faecalis upon incubation at 37 degree C for 16 to 24 hr by dissolving in DMSO (1%); assay type: functional
Method in brief: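 Log-phase E. faecalis was grown in brain-heart infusion broth and seeded at (3-7) × 10^5 CFU/mL. Duplicate 2-fold dilutions ran from 20 to 1.25 µg/mL, final 1% DMSO. After 16-24 h at 37 °C with shaking, OD600 was read.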

Staphylococcus aureus [8] = experiment: Effect on survival of staphylococcus aureus (Smith) ip-infected mice at a concentration 10 mg/kg; assay type: functional
Method in brief: (§3)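 Male pathogen-free Swiss-Webster mice (20-24 g), groups of five, infected ip with ca. 10⁸ CFU log-phase S. aureus Smith (grown 37 °C in LB, washed, in 0.5 mL LB). Single ip dose 15 min post-infection, in 10% DMSO/peanut oil or PBS. Survivors counted at 72 h post-infection.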

Staphylococcus aureus [9] = experiment: Effect on survival of staphylococcus aureus (Smith) ip-infected mice at 20 mg/kg; assay type: functional; method in brief: as §3
Staphylococcus aureus [10] = experiment: In vitro minimum inhibitory concentration against Staphylococcus aureus upon incubation at 37 degree C for 16 to 24 hr by dissolving in DMSO (1%); assay type: functional
Bacillus subtilis = experiment: In vitro minimum inhibitory concentration against Bacillus subtilis upon incubation at 37 degree C for 16 to 24 h; assay type: functional
[11] = target: DNA polymerase III PolC-type (Bacillus subtilis (strain 168), UniProt P13267); experiment: Inhibitory concentration against Bacillus subtilis DNA polymerase IIIC using [3H]dTMP 250 pM (30 degree C for 10 min)
Method in brief: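 Homogeneous recombinant B. subtilis pol IIIC, 0.025-0.06 units, acted on activated calf thymus DNA with Mg2+, DTT, glycerol, dATP, dCTP, dTTP and [3H]dTTP, without dGTP. Compounds were serially diluted from DMSO. Reactions ran 10 min at 30 °C, were stopped with TCA-pyrophosphate, and the filter-collected precipitate was scintillation counted. Apparent Ki was read directly from this truncated assay; average standard deviation ±44%.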

[12] = Half life in mouse after intravenous administration at 20 mg/kg; assay type: ADME, organism-based; set-up: dose 20 mg/kg, route intravenous; settings: in vivo
Method in brief: (§4)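 Male Swiss-Webster mice (20-24 g) got a 20 mg/kg tail-vein iv bolus, either in 30% aqueous HP-β-cyclodextrin or in PBS neutralized with KOH. Groups of three were bled by cardiac puncture under halothane before dosing and at 2, 5, 15, 30, 60 and 120 min. Heparinized plasma was MeCN-treated and run on C18 HPLC at 282 nm against a spiked-plasma standard curve.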

[13] = Maximum time taken to reach Cmax was determined in mouse after subcutaneous administration at 20 mg/kg; assay type: ADME, organism-based; set-up: dose 20 mg/kg, route subcutaneous; settings: in vivo, sc
Method in brief: (§5)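 Male Swiss-Webster mice got single sc doses of 20 or 60 mg/kg in 30% aqueous HP-β-cyclodextrin, or 20, 200 or 400 mg/kg in KOH-neutralized PBS. Groups of three were bled by cardiac puncture before dosing and at 5, 15, 30, 60, 120 and 180 min, plus 360 min at 400 mg/kg. Plasma drug was measured by C18 reverse-phase HPLC at 282 nm against a spiked-plasma standard curve.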

Staphylococcus aureus [14] = experiment: Effect on survival of staphylococcus aureus (Smith) ip-infected mice at a concentration 20 mg/kg; assay type: functional; method in brief: as §3
[15] = Area under the plasma concentration curve determined in mouse after intravenous administration at 20 mg/kg; assay type: ADME, organism-based; set-up: dose 20 mg/kg, route intravenous; settings: in vivo; method in brief: as §4
[16] = Maximum plasma concentration in mouse after intravenous administration at 20 mg/kg; assay type: ADME, organism-based; set-up: dose 20 mg/kg, route intravenous; method in brief: as §4
[17] = Maximum time taken to reach Cmax was determined in mouse after subcutaneous administration at 60 mg/kg; assay type: ADME, organism-based; set-up: dose 60 mg/kg, route subcutaneous; settings: in vivo, sc; method in brief: as §5
[18] = Maximum plasma concentration in mouse after subcutaneous administration at 20 mg/kg; assay type: ADME, organism-based; set-up: dose 20 mg/kg, route subcutaneous; settings: sc; method in brief: as §5
[19] = Area under the plasma concentration curve determined in mouse after subcutaneous administration at 60 mg/kg; assay type: ADME, organism-based; set-up: dose 60 mg/kg, route subcutaneous; settings: in vivo, sc; method in brief: as §5
[20] = Area under the plasma concentration curve determined in mouse after subcutaneous administration at 20 mg/kg; assay type: ADME, organism-based; set-up: dose 20 mg/kg, route subcutaneous; settings: in vivo, sc; method in brief: as §5
[21] = Half life in mouse after subcutaneous administration at 20 mg/kg; assay type: ADME, organism-based; set-up: dose 20 mg/kg, route subcutaneous; settings: in vivo, sc; method in brief: as §5
[22] = Maximum plasma concentration in mouse after subcutaneous administration at 60 mg/kg; assay type: ADME, organism-based; set-up: dose 60 mg/kg, route subcutaneous; settings: sc; method in brief: as §5
[23] = Area under the plasma concentration curve determined in mouse after peroral administration at 200 mg/kg; assay type: ADME, organism-based; set-up: dose 200 mg/kg, route oral; settings: in vivo, po
Method in brief: (§6)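 A single 200 mg/kg gavage dose in KOH-neutralized PBS was given to male Swiss-Webster mice. Blood was taken by cardiac puncture under halothane before dosing and at 15, 30, 60, 120 and 180 min. Heparinized plasma was deproteinized with equal-volume MeCN and quantified by C18 HPLC (282 nm) against a standard curve from compound-spiked plasma.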

[24] = Maximum time taken to reach Cmax was determined in mouse after peroral administration at 200 mg/kg; assay type: ADME, organism-based; set-up: dose 200 mg/kg, route oral; settings: in vivo, po; method in brief: as §6
[25] = Maximum plasma concentration in mouse after peroral administration at 200 mg/kg; assay type: ADME, organism-based; set-up: dose 200 mg/kg, route oral; settings: po; method in brief: as §6
[26] = Area under the plasma concentration curve determined in mouse after subcutaneous administration at 200 mg/kg; assay type: ADME, organism-based; set-up: dose 200 mg/kg, route subcutaneous; settings: in vivo, sc; method in brief: as §5
[27] = Area under the plasma concentration curve determined in mouse after subcutaneous administration at 400 mg/kg; assay type: ADME, organism-based; set-up: dose 400 mg/kg, route subcutaneous; settings: in vivo, sc; method in brief: as §5
[28] = Half life in mouse after peroral administration at 200 mg/kg; assay type: ADME, organism-based; set-up: dose 200 mg/kg, route oral; settings: in vivo, po; method in brief: as §6

DNA polymerase III PolC-type, sequence (P13267 whole entry, the tested form may be a part): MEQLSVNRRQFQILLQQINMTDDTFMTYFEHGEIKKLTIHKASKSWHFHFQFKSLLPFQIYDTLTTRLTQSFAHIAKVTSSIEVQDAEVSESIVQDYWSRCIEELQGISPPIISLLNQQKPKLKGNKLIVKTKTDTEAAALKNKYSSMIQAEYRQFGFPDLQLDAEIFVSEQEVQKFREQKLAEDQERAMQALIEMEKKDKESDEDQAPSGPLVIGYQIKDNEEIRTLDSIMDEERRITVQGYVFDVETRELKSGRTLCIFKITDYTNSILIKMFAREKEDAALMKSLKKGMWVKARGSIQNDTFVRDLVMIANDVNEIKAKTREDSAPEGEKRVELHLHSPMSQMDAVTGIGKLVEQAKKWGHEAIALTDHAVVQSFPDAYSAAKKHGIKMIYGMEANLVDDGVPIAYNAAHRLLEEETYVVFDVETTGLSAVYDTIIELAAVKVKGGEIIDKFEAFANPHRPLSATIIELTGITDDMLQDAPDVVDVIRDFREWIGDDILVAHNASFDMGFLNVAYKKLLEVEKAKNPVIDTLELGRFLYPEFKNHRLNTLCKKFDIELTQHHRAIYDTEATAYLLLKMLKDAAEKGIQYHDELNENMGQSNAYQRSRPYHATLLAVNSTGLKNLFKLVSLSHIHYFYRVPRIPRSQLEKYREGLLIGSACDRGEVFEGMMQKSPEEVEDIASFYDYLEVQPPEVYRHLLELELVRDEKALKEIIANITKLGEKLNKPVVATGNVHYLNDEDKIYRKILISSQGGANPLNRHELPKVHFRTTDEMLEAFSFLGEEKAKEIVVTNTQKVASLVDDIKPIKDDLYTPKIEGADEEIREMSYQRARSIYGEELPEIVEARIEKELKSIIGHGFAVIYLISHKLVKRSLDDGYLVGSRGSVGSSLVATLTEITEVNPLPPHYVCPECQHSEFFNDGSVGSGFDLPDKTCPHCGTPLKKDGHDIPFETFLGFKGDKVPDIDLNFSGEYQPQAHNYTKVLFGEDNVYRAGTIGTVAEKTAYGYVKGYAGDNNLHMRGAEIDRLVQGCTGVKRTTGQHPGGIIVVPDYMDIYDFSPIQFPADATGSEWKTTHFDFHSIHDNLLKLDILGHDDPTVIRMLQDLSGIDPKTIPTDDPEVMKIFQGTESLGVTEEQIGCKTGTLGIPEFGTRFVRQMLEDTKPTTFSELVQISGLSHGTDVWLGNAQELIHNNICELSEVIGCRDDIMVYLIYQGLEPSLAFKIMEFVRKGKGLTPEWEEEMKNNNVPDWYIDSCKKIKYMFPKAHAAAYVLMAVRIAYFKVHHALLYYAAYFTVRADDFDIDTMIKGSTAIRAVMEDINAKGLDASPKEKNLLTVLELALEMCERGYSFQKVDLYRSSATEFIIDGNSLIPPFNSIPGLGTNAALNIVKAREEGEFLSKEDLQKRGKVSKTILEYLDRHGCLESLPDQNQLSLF

Structure (SMILES)	MIC (Enterococcus faecium [1]) [µg/mL]	MIC (Staphylococcus aureus [2]) [µg/mL]	MIC+/MIC- (Staphylococcus aureus [3])	MIC (Staphylococcus aureus [4]) [µg/mL]	MIC (Enterococcus faecium [5]) [µg/mL]	MIC+/MIC- (Enterococcus faecalis [6])	MIC (Enterococcus faecalis [7]) [µg/mL]	Activity (Staphylococcus aureus [8])	MIC (Staphylococcus aureus [10]) [µg/mL]	Ki [11] [µM]	other results
CCc1cc(Nc2cc(=O)n(CCCN3CCOCC3)c(=O)[nH]2)ccc1C	5 (≈ 13.4 µM)	10 (≈ 26.8 µM)	2.9	10 (≈ 26.8 µM)	5 (≈ 13.4 µM)	1.6	10 (≈ 26.8 µM)	–	–	–	–
CCc1cc(Nc2cc(=O)n(CCCCN3CCOCC3)c(=O)[nH]2)ccc1C	2.5 (≈ 6.47 µM)	–	2.3	10 (≈ 25.9 µM)	5 (≈ 12.9 µM)	3.2	5 (≈ 12.9 µM)	2	10 (≈ 25.9 µM)	–	Activity (Staphylococcus aureus [9]): 4
CCc1cc(Nc2cc(=O)n(CCCCCCCCN3CCOCC3)c(=O)[nH]2)ccc1C	10 (≈ 22.6 µM)	10 (≈ 22.6 µM)	>7.1	20 (≈ 45.2 µM)	5 (≈ 11.3 µM)	>12.8	10 (≈ 22.6 µM)	–	10 (≈ 22.6 µM)	0.076	MIC (Bacillus subtilis): 2.5 µg/mL (≈ 5.65 µM)
CCc1cc(Nc2cc(=O)n(CCOCCO)c(=O)[nH]2)ccc1C	5 (≈ 15 µM)	5 (≈ 15 µM)	7.5	10 (≈ 30 µM)	2.5 (≈ 7.5 µM)	–	5 (≈ 15 µM)	4	–	–	–
CCc1cc(Nc2cc(=O)n(CCN3CCOCC3)c(=O)[nH]2)ccc1C	–	–	5.5	5 (≈ 13.9 µM)	5 (≈ 13.9 µM)	2.7	5 (≈ 13.9 µM)	–	10 (≈ 27.9 µM)	–	–
CCc1cc(Nc2cc(=O)n(CCCC#N)c(=O)[nH]2)ccc1C	5 (≈ 16 µM)	–	5.4	5 (≈ 16 µM)	5 (≈ 16 µM)	–	5 (≈ 16 µM)	2	5 (≈ 16 µM)	–	–
CCc1cc(Nc2cc(=O)n(CCCCO)c(=O)[nH]2)ccc1C	5 (≈ 15.8 µM)	5 (≈ 15.8 µM)	7.5	5 (≈ 15.8 µM)	5 (≈ 15.8 µM)	–	5 (≈ 15.8 µM)	3	–	0.055	half-life [12]: 33 min; Tmax [13]: 15 min; Activity (Staphylococcus aureus [14]): 5; AUC [15]: 4800 ng·h/mL; Cmax [16]: 53000 ng/mL; Tmax [17]: 15 min; Cmax [18]: 5100 ng/mL; AUC [19]: 20200 ng·h/mL; AUC [20]: 7780 ng·h/mL; half-life [21]: 29.3 min; Cmax [22]: 13000 ng/mL
CCn1cc(C(=O)O)c(=O)c2cc(F)c(N3CCNCC3)cc21 [NORFLOXACIN]	10 (≈ 31.3 µM)	0.156 (≈ 0.489 µM)	0.4	40 (≈ 125 µM)	80 (≈ 251 µM)	2.2	2.5 (≈ 7.83 µM)	–	0.625 (≈ 1.96 µM)	–	MIC (Bacillus subtilis): 0.313 µg/mL (≈ 0.98 µM)
CN[C@H](CC(C)C)C(=O)N[C@H]1C(=O)N[C@@H](CC(N)=O)C(=O)N[C@H]2C(=O)N[C@H]3C(=O)N[C@H](C(=O)N[C@H](C(=O)O)c4cc(O)cc(O)c4-c4cc3ccc4O)[C@H](O)c3ccc(c(Cl)c3)Oc3cc2cc(c3O[C@@H]2O[C@H](CO)[C@@H](O)[C@H](O)[C@H]2O[C@H]2C[C@](C)(N)[C@H](O)[C@H](C)O2)Oc2ccc(cc2Cl)[C@H]1O [VANCOMYCIN]	1.25 (≈ 0.863 µM)	–	–	0.625 (≈ 0.431 µM)	> 20	–	0.625 (≈ 0.431 µM)	5	–	–	Activity (Staphylococcus aureus [14]): 5
CCc1cc(Nc2cc(=O)n(CCOCCOc3ccccc3)c(=O)[nH]2)ccc1C	2.5 (≈ 6.11 µM)	20 (≈ 48.8 µM)	>5.6	20 (≈ 48.8 µM)	5 (≈ 12.2 µM)	–	5 (≈ 12.2 µM)	–	20 (≈ 48.8 µM)	0.056	MIC (Bacillus subtilis): < 1.25 µg/mL
CCc1cc(Nc2cc(=O)n(CCCCN3CCOCC3)c(=O)[nH]2)ccc1C.Cl	10	–	1.7	10	5	2	5	4	10	0.052	AUC [23]: 15400 ng·h/mL; Tmax [24]: 60 min; Activity (Staphylococcus aureus [14]): 5; Cmax [25]: 7300 ng/mL; AUC [15]: 3900 ng·h/mL; AUC [26]: 26900 ng·h/mL; AUC [20]: 6770 ng·h/mL; AUC [27]: 50700 ng·h/mL; half-life [28]: 111 min
CCc1cc(Nc2cc(=O)n(CCOCCOC)c(=O)[nH]2)ccc1C	5 (≈ 14.4 µM)	–	5.5	5 (≈ 14.4 µM)	5 (≈ 14.4 µM)	–	5 (≈ 14.4 µM)	2	5 (≈ 14.4 µM)	–	–

Reference: ChEMBL document CHEMBL1140385, “Synthesis and antibacterial activity of 3-substituted-6-(3-ethyl-4-methylanilino)uracils” (J Med Chem, 2005)
